Values belong to the compound of their own block, whether it stands above or below them.
What was measured:
[1] = biological target: T1, Toll-like receptor 7 (Homo sapiens) (UniProt Q9NYK1); assay: Inhibition of human TLR7 expressed in HEK293 cells assessed as reduction in resiquimod-induced NFkappaB production at 1.5 to 5 uM incubated for 16 hrs by quanti-blue SEAP assay; assay type: cell-based
T1 sequence (whole entry): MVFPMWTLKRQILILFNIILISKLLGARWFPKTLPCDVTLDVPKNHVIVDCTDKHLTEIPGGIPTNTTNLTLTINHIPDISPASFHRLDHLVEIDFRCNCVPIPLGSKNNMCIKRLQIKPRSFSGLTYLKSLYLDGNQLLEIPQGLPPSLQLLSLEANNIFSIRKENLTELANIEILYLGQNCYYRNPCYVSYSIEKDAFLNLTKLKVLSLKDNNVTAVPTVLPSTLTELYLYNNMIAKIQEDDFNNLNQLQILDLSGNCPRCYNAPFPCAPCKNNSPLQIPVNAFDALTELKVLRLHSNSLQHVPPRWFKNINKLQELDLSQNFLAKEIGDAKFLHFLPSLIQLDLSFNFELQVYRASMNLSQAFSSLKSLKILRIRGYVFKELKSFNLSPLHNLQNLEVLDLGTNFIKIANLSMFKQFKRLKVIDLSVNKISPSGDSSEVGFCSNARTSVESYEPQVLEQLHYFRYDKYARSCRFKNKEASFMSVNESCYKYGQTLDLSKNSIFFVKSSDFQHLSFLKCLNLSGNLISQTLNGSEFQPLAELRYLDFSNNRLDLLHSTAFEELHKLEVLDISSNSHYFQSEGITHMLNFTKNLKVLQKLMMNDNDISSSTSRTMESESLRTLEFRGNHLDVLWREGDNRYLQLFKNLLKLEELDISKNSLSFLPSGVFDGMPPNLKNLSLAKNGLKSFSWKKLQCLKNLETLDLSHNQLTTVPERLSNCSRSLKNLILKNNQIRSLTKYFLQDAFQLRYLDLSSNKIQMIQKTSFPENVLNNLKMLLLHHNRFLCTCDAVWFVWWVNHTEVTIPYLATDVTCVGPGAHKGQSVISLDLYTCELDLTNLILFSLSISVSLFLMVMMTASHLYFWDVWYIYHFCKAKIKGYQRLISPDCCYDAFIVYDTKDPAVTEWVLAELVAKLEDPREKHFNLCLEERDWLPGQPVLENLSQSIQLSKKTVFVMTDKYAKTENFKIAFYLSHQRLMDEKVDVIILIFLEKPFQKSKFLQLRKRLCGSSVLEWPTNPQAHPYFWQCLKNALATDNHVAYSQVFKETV
Summary of the method: (§1)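 Selectivity panel in stably transfected HEK 293-Blue cells, each overexpressing one human TLR with an inducible SEAP reporter. Agonists: Pam3CSK4 (TLR1/2), Pam2CSK4 (TLR2/6), poly(I:C) (TLR3), LPS (TLR4), R848 (TLR7/8), ODN 2006 (TLR9). Cells were exposed to compound for 16 h. Activity = (raw − untreated)/(ligand + solvent − untreated), with ligand + solvent set as 100%.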

[2] = biological target: T2, Toll-like receptor 8 (Homo sapiens) (UniProt Q9NR97); assay: Inhibition of human TLR8 expressed in HEK293 cells assessed as reduction in R848-induced NFkappaB production at 1.5 to 5 uM incubated for 16 hrs by quanti-blue SEAP assay; assay type: cell-based; summary of the method: as §1
T2 sequence (whole entry): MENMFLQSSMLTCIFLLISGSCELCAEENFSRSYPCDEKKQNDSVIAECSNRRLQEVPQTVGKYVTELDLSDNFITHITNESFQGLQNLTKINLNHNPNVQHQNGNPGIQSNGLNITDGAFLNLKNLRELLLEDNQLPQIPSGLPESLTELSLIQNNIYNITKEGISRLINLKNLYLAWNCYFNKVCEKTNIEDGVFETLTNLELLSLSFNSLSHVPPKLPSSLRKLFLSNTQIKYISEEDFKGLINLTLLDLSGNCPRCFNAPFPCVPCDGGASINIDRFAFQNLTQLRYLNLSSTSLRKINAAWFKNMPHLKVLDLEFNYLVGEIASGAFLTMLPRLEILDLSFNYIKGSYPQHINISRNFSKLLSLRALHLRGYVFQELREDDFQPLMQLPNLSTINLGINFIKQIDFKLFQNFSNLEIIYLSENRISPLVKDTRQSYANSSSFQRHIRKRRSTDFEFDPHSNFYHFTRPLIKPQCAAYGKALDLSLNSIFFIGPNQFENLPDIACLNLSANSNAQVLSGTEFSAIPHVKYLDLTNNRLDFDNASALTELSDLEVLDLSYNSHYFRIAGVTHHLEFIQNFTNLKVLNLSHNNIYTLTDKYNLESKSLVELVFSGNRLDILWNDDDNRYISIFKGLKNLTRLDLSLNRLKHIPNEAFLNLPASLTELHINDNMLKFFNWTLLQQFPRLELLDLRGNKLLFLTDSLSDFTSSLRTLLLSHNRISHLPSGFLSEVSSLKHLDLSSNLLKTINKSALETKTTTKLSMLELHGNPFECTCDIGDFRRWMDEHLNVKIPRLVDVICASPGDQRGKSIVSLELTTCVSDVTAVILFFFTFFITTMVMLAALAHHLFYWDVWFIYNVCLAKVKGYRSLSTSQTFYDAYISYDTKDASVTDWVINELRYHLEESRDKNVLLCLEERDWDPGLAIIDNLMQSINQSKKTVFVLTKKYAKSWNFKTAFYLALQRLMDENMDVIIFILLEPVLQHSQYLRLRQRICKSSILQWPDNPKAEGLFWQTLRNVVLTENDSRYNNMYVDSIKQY

[3] = biological target: T3, Toll-like receptor 8 (Homo sapiens, UniProt Q9NR97); assay: Inhibition of human TLR8 expressed in HEK293 cells assessed as reduction in R848-induced NFkappaB production incubated for 16 hrs by quanti-blue SEAP assay; assay type: cell-based
T3 sequence (Q9NR97 whole entry): T2 sequence (whole entry)
Summary of the method: (§2)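 HEK 293-Blue cells stably expressing hTLR7 or hTLR8 with an inducible SEAP reporter were incubated 16 h with compound under 1 µg/mL R848 stimulation. SEAP was read at 620 nm. Data were normalized to the R848 control, and IC50 was taken from concentration-response curves. […] Mean ± s.d., n = 3 independent experiments.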

[4] = biological target: T4, Toll-like receptor 7 (Homo sapiens, UniProt Q9NYK1); assay: Inhibition of human TLR7 expressed in HEK293 cells assessed as reduction in R848-induced NFkappaB production incubated for 16 hrs by quanti-blue SEAP assay; assay type: cell-based; summary of the method: as §2
T4 sequence (Q9NYK1 whole entry): T1 sequence (whole entry)

[5] = biological target: T2, Toll-like receptor 8 (Homo sapiens); assay: Inhibition of human TLR8 expressed in HEK293 cells assessed as reduction in R848-induced NFkappaB production at 50 uM incubated for 16 hrs by quanti-blue SEAP assay relative to control; assay type: cell-based; summary of the method: as §2
[6] = biological target: Toll-like receptor 8 (Homo sapiens) (UniProt Q9NR97); assay: Inhibition of human TLR8 expressed in HEK293 cells assessed as reduction in resiquimod-induced NFkappaB production at 1.5 to 5 uM incubated for 16 hrs by quanti-blue SEAP assay
[7] = biological target: Toll-like receptor 7 (Homo sapiens) (UniProt Q9NYK1); assay: Inhibition of human TLR7 expressed in HEK293 cells assessed as reduction in R848-induced NFkappaB production incubated for 16 hrs by quanti-blue SEAP assay; conditions: concentration not given here
[8] = biological target: T1, Toll-like receptor 7 (Homo sapiens); assay: Inhibition of human TLR7 expressed in HEK293 cells assessed as reduction in R848-induced NFkappaB production at 50 uM incubated for 16 hrs by quanti-blue SEAP assay relative to control; assay type: cell-based; summary of the method: as §2

inhibition [1]: 0%
inhibition [2]: 0%
SMILES: O=C(Nc1ccc(Oc2cc(C(F)(F)F)cc(C(F)(F)F)c2)cc1)c1c(F)c(F)c(F)c(F)c1F

IC50 [3]: 0.88 µM
SMILES: N#Cc1c(Br)cccc1Oc1ccc(-c2nnco2)cc1

IC50 [3]: 2.32 µM
SMILES: O=C(Nc1ccc(Oc2cc(Br)cc(C(F)(F)F)c2)cc1)c1c(F)cccc1Cl

inhibition [1]: 0%
inhibition [2]: 0%
SMILES: O=C(Nc1ccc(Oc2cc(C(F)(F)F)cc(C(F)(F)F)c2)cc1)c1ccco1

inhibition [1]: 0%
inhibition [2]: 0%
SMILES: Fc1cccc(I)c1-c1nc2cc(Oc3cc(C(F)(F)F)cc(C(F)(F)F)c3)ccc2[nH]1

IC50 [3]: > 50 µM
IC50 [4]: > 50 µM
SMILES: Nc1ccc(C(=O)Nc2ccc(Oc3cc(C(F)(F)F)cc(C(F)(F)F)c3)cc2)c(F)c1

inhibition [2]: 0%
IC50 [4]: > 50 µM
SMILES: O=C(Nc1ccc(Oc2cc(C(F)(F)F)cc(C(F)(F)F)c2)cc1)c1ncccc1F

inhibition [2]: 0%
SMILES: Cc1nnc(-c2ccc(C(=O)Oc3cccc(Cl)c3C#N)cc2)o1

inhibition [1]: 0%
inhibition [2]: 0%
SMILES: C#Cc1cccc(F)c1C(=O)Nc1ccc(Oc2cc(C(F)(F)F)cc(C(F)(F)F)c2)cc1

inhibition [1]: 0%
inhibition [2]: 0%
SMILES: O=S(=O)(Nc1ccc(Oc2cc(C(F)(F)F)cc(C(F)(F)F)c2)cc1)c1c(F)cccc1Cl

IC50 [3]: > 50 µM
IC50 [4]: > 50 µM
SMILES: Fc1cccc(Cl)c1CNc1ccc(Oc2cc(C(F)(F)F)cc(C(F)(F)F)c2)cc1

IC50 [3]: 1.59 µM
SMILES: O=C(Nc1ccc(Oc2cc(F)cc(C(F)(F)F)c2)cc1)c1c(F)cccc1Cl

IC50 [3]: 5.29 µM
SMILES: Nc1c(Cl)cccc1Oc1ccc(-c2nnco2)cc1

inhibition [1]: 0%
inhibition [5]: 20 to 30%
SMILES: O=C(Nc1ccc(Oc2cc(C(F)(F)F)cc(C(F)(F)F)c2)cc1)c1cc(I)ccc1F

IC50 [6]: 7.1 µM
inhibition [7]: 0%
SMILES: O=C(Nc1c(F)cccc1Cl)c1ccc(Oc2cc(C(F)(F)F)cc(C(F)(F)F)c2)cc1

inhibition [2]: 0%
SMILES: O=C(Nc1ccc(Oc2cc(C(F)(F)F)cc(C(F)(F)F)c2)cc1)c1c(F)cccc1F

IC50 [3]: 6 µM
IC50 [4]: 1 µM
SMILES: O=C(Nc1ccc(Oc2cc(C(F)(F)F)cc(C(F)(F)F)c2)cc1)c1c(F)cccc1Br

IC50 [6]: 2.9 µM
inhibition [7]: 0%
SMILES: CN(C(=O)c1c(F)cccc1Cl)c1ccc(Oc2cc(C(F)(F)F)cc(C(F)(F)F)c2)cc1

IC50 [3]: > 5 µM
SMILES: O=C(Nc1ccc(Oc2cc(I)cc(C(F)(F)F)c2)cc1)c1c(F)cccc1Cl

IC50 [3]: 2.41 µM
IC50 [4]: 2.65 µM
SMILES: O=C(Nc1ccc(Oc2cccc(C(F)(F)F)c2)cc1)c1c(F)cccc1Cl

IC50 [3]: 2.63 µM
IC50 [4]: 4.73 µM
SMILES: O=C(Nc1ccc(Oc2cc(C(F)(F)F)cc(C(F)(F)F)c2)cc1O)c1c(F)cccc1I

inhibition [1]: 0%
SMILES: O=C(Nc1cccc(Oc2cc(C(F)(F)F)cc(C(F)(F)F)c2)c1)c1c(F)cccc1Cl

inhibition [1]: 0%
inhibition [2]: 0%
SMILES: O=C(Nc1ccc(Oc2cc(C(F)(F)F)cc(C(F)(F)F)c2)cc1)C1CCCCC1

inhibition [1]: 0%
IC50 [3]: 3.2 µM
SMILES: O=C(Nc1ccc(Oc2cc(C(F)(F)F)cc(C(F)(F)F)c2)cc1)c1sccc1Cl

IC50 [3]: 7.26 µM
SMILES: c1ccc(Oc2ccc(-c3nnco3)cc2)cc1

inhibition [5]: 20 to 30%
IC50 [4]: > 50 µM
SMILES: O=C(Nc1ccc(Oc2cc(C(F)(F)F)cc(C(F)(F)F)c2)cc1)c1ccc2nc[nH]c2c1

inhibition [5]: 20 to 30%
inhibition [8]: 20 to 30%
SMILES: O=C(Nc1ccc(Oc2cc(C(F)(F)F)cc(C(F)(F)F)c2)cc1)c1c(O)cccc1F

inhibition [5]: 20 to 30%
inhibition [8]: 20 to 30%
SMILES: Nc1cccc(F)c1C(=O)Nc1ccc(Oc2cc(C(F)(F)F)cc(C(F)(F)F)c2)cc1

inhibition [8]: 20 to 30%
IC50 [3]: 1.11 µM
SMILES: O=C(Nc1ccc(Oc2cc(C(F)(F)F)cc(C(F)(F)F)c2)cc1)c1cc(Cl)ccc1F

inhibition [2]: 0%
SMILES: N#Cc1c(Cl)cccc1Oc1ccc(-c2ncco2)cc1

IC50 [3]: 2.04 µM
SMILES: O=C(Nc1ccc(Oc2cc(Cl)cc(C(F)(F)F)c2)cc1)c1c(F)cccc1Cl

inhibition [5]: 20 to 30%
inhibition [8]: 20 to 30%
SMILES: O=C(Nc1ccc(Oc2cc(C(F)(F)F)cc(C(F)(F)F)c2)cc1)c1c(F)cccc1C(F)(F)F

IC50 [3]: 0.77 µM
SMILES: O=[N+]([O-])c1c(Cl)cccc1Oc1ccc(-c2nnco2)cc1

IC50 [3]: > 50 µM
IC50 [4]: > 50 µM
SMILES: O=C(Nc1ccc(Oc2cc(C(F)(F)F)cc(C(F)(F)F)c2)cc1)c1ccc(I)cc1F

inhibition [5]: 20 to 30%
IC50 [4]: > 50 µM
SMILES: O=C(Nc1ccc(Oc2cc(C(F)(F)F)cc(C(F)(F)F)c2)cc1)c1ccc2[nH]ccc2c1

inhibition [1]: 0%
inhibition [2]: 0%
SMILES: O=S(=O)(Nc1ccc(Oc2cc(C(F)(F)F)cc(C(F)(F)F)c2)cc1)c1ccccc1F

IC50 [3]: 2.52 µM
SMILES: N#Cc1c(Cl)cccc1COc1ccc(-c2nnco2)cc1

IC50 [3]: 3 µM
IC50 [4]: > 50 µM
SMILES: O=C(Nc1ccc(Oc2cc(C(F)(F)F)cc(C(F)(F)F)c2)cc1)c1ccccc1F

inhibition [1]: 0%
inhibition [2]: 0%
SMILES: O=C(Nc1ccc(Oc2cc(O)cc(C(F)(F)F)c2)cc1)c1c(F)cccc1Cl

IC50 [3]: > 50 µM
IC50 [4]: > 50 µM
SMILES: O=C(Nc1ccc(Oc2cc(C(F)(F)F)cc(C(F)(F)F)c2)cc1)c1c(F)cccc1OC(F)(F)F

IC50 [6]: 1.4 µM
inhibition [7]: 0%
SMILES: O=C(Nc1cc(C(F)(F)F)cc(C(F)(F)F)c1)c1c(F)cccc1Cl

inhibition [1]: 0%
IC50 [3]: > 50 µM
SMILES: O=C(Nc1ccc(Oc2cc(C(F)(F)F)cc(C(F)(F)F)c2)cc1)c1ccc(O)cc1F

inhibition [1]: 0%
IC50 [3]: 4.02 µM
SMILES: O=C(Nc1ccc(Oc2cc(C(F)(F)F)cc(C(F)(F)F)c2)cc1O)c1c(F)cccc1Cl
